One experiment relates to Sporothrix schenckii. Nature of the experiment: In vitro minimum inhibitory concentration (MIC) against isolates of Sporothrix schenck ii in Sabouraud's dextrose broth. It counts as functional. The method, boiled down:
(§1)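 Tube broth dilution in Sabouraud's dextrose broth, pH 6.5. Compounds were dissolved in Me₂SO and serially diluted in medium, then incubated at 30 °C. Growth control was read at 48 h for Candida albicans and C. parapsilosis, 72 h for Aspergillus fumigatus, and 7 days for Sporothrix schenckii and the dermatophytes. MIC is the lowest concentration with no macroscopic growth.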

The next experiment has as its system Epidermophyton floccosum. Put plainly: In vitro minimum inhibitory concentration (MIC) against isolates of Epidermophyton floccosum in Sabouraud's dextrose broth. It counts as functional. In outline: as §1
A further experiment has as its system Microsporum canis. Nature of the experiment: In vitro minimum inhibitory concentration (MIC) against isolates of Microsporum canis in Sabouraud's dextrose broth. It counts as functional. In outline: as §1
The next experiment has as its system Candida parapsilosis. Put plainly: In vitro minimum inhibitory concentration (MIC) against isolates of Candida parapsilosis in Sabouraud's dextrose broth. The following applies: Lodderomyces parapsilosis. It counts as functional. In outline:
as §1

Another experiment deals with Trichophyton benhamiae. Put plainly: In vitro minimum inhibitory concentration (MIC) against isolates of Trichophyton mentagrophytes in Sabouraud's dextrose broth. It counts as functional, Arthroderma benhamiae. In outline:
as §1

For experiment [1], the system named is Cavia porcellus. Put plainly: Compound was evaluated in vivo for the activity (% mycological cure) by oral treatment of guinea pig dermatophytosis caused by Trichophyton mentagrophytes. Dose = 10 mg/kg/day. In kind it is functional. The method, boiled down:
(§2)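 Guinea pigs, 8–10 per dose, with shorn lumbar backs were inoculated over a 3.5 cm circle with 0.1 mL Sabouraud 2% dextrose broth carrying 10^6 cfu T. mentagrophytes. Compound in miglyol 812 was given as 0.5 mL by stomach tube once daily for 9 days from the inoculation day. One day after the last dose, hairs from lesions were cultured and hair-root regions examined microscopically for fungal growth.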

Experiment [2] deals with Cavia porcellus. Put plainly: Compound was evaluated in vivo for the activity (% mycological cure) by oral treatment of guinea pig dermatophytosis caused by Trichophyton mentagrophytes. Dose =5 mg/kg/day. It counts as functional. The method, boiled down: as §2
In the next experiment the test system is Candida albicans. Put plainly: In vitro minimum inhibitory concentration (MIC) against isolates of Candida albicans in Sabouraud's dextrose broth. In kind it is functional. In outline: as §1
The next experiment has as its system Aspergillus fumigatus. Put plainly: In vitro minimum inhibitory concentration (MIC) against isolates of Aspergillus fumigatus in Sabouraud's dextrose broth. In kind it is functional. The method, boiled down:
as §1

Experiment [3] relates to Cavia porcellus. Put plainly: Compound was evaluated in vivo for the activity (% mycological cure) by oral treatment of guinea pig dermatophytosis caused by Trichophyton mentagrophytes. Dose = 150 mg/kg/day. In kind it is functional. In outline: as §2
The subject of experiment [4] is Cavia porcellus. Put plainly: Compound was evaluated in vivo for the activity (% mycological cure) by topical treatment of guinea pig dermatophytosis caused by Trichophyton mentagrophytes (0.125% of compound). It counts as functional. In outline:
(§3)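 Infection model: 8–10 guinea pigs per dose level, lumbar backs shorn, 10^6 cfu T. mentagrophytes in 0.1 mL Sabouraud 2% dextrose broth applied over a 3.5 cm diameter area. Starting 48 h post-inoculation, 0.4 mL compound solution in PEG 400/ethanol 75/25 (v/v) was spread on the lesion once daily for 7 days. Read-out on day 3 after the last treatment: hair cultures checked microscopically for growth at hair roots.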

Experiment [5] concerns Cavia porcellus. Nature of the experiment: Compound was evaluated in vivo for the activity (% mycological cure) by topical treatment of guinea pig dermatophytosis caused by Trichophyton mentagrophytes (0.5% of compound). In kind it is functional. The method, boiled down: as §3
Experiment [6] concerns Cavia porcellus. Nature of the experiment: Compound was evaluated in vivo for the activity (% mycological cure) by oral treatment of guinea pig dermatophytosis caused by Trichophyton mentagrophytes. Dose = 37.5 mg/kg/day. In kind it is functional. In outline:
as §2

Experiment [7] relates to Cavia porcellus. Nature of the experiment: Compound was evaluated in vivo for the activity (% mycological cure) by oral treatment of guinea pig dermatophytosis caused by Trichophyton mentagrophytes. Dose = 5 mg/kg/day. In kind it is functional. In outline:
as §2

For experiment [8], the system named is Cavia porcellus. Put plainly: Compound was evaluated in vivo for the activity (% mycological cure) by oral treatment of guinea pig dermatophytosis caused by Trichophyton mentagrophytes. Dose = 75 mg/kg/day. It counts as functional. In outline:
as §2

The structures appear in SMILES notation. ≈ marks a conversion by molar mass, not a printed value.

For orientation: MIC means the lowest concentration found to suppress growth. A high value points to a need for much substance.

For `CCCCC#C/C=C\CN(C)Cc1cccc2ccccc12`, the MIC came out at 50 µg/mL (≈ 172 µM) against Sporothrix schenckii; 100 µg/mL (≈ 343 µM) against Epidermophyton floccosum; 0.2 µg/mL (≈ 0.686 µM) in the experiment on Microsporum canis; 100 µg/mL (≈ 343 µM) against Candida parapsilosis; 0.2 µg/mL (≈ 0.686 µM) in the experiment with Trichophyton benhamiae.
On to `CCCCC#CC#CCN(C)Cc1cccc2ccccc12`, for which the MIC is 100 µg/mL (≈ 346 µM) in the experiment with Sporothrix schenckii; 3.1 µg/mL (≈ 10.7 µM) against Epidermophyton floccosum; 0.8 µg/mL (≈ 2.76 µM) in the experiment with Microsporum canis; 100 µg/mL (≈ 346 µM) against Candida parapsilosis; 0.2 µg/mL (≈ 0.691 µM) against Trichophyton benhamiae.
As to `CCC(C)C#C/C=C/CN(C)Cc1cccc2ccccc12` (configuration not stated), the MIC in the experiment with Sporothrix schenckii was determined as 0.8 µg/mL (≈ 2.75 µM); against Epidermophyton floccosum, 0.006 µg/mL (≈ 0.0206 µM); in the experiment with Candida albicans, 100 µg/mL (≈ 343 µM); against Microsporum canis it was 0.006 µg/mL (≈ 0.0206 µM); against Candida parapsilosis it was 0.4 µg/mL (≈ 1.37 µM); against Aspergillus fumigatus it was 100 µg/mL (≈ 343 µM). The same compound displayed an MIC against Trichophyton benhamiae of 0.01 µg/mL (≈ 0.0343 µM). Moreover, the Activity was determined as 75% in the experiment on Cavia porcellus [1] and 23% in the experiment with Cavia porcellus [2].
For the compound `CCCC/C=C/C=C/CN(C)Cc1cccc2ccccc12`, the MIC amounted to 3.1 µg/mL (≈ 10.6 µM) in the experiment on Sporothrix schenckii; 0.2 µg/mL (≈ 0.682 µM) with Epidermophyton floccosum; 0.1 µg/mL (≈ 0.341 µM) against Microsporum canis; 1.6 µg/mL (≈ 5.45 µM) with Candida parapsilosis; 0.05 µg/mL (≈ 0.17 µM) in the experiment on Trichophyton benhamiae. The Activity in the experiment with Cavia porcellus [3] was 43%; with Cavia porcellus [4], 40%; in the experiment with Cavia porcellus [5], 69%.
Take `CCCC/C=C/C#CCN(C)Cc1cccc2ccccc12`: the MIC in the experiment with Sporothrix schenckii was greater than 100 µg/mL; in the experiment on Epidermophyton floccosum it was 1.6 µg/mL (≈ 5.49 µM); against Microsporum canis it was 0.2 µg/mL (≈ 0.686 µM); against Candida parapsilosis it was greater than 100 µg/mL; in the experiment on Trichophyton benhamiae it was 0.2 µg/mL (≈ 0.686 µM).
In the case of `CCCCC#C/C=C/CN(C)Cc1cccc2ccccc12`, the Activity in the experiment on Cavia porcellus [6] came to 83%; in the experiment with Cavia porcellus [7], 0%; with Cavia porcellus [3] it was 100%; with Cavia porcellus [1], 15%; with Cavia porcellus [8], 100%; in the experiment on Cavia porcellus [4], 83%. The compound further gave an Activity with Cavia porcellus [5] of 100%. The MIC came to 1.6 µg/mL (≈ 5.49 µM) in the experiment with Sporothrix schenckii; 0.01 µg/mL (≈ 0.0343 µM) in the experiment on Epidermophyton floccosum; 100 µg/mL (≈ 343 µM) in the experiment on Candida albicans; 0.01 µg/mL (≈ 0.0343 µM) in the experiment with Microsporum canis; 0.4 µg/mL (≈ 1.37 µM) against Candida parapsilosis; 100 µg/mL (≈ 343 µM) against Aspergillus fumigatus. Besides, in the experiment with Trichophyton benhamiae, the MIC was 0.01 µg/mL (≈ 0.0343 µM).
For the compound `CN(C/C=C/c1ccccc1)Cc1cccc2ccccc12` [NAFTIFINE], the MIC in the experiment with Sporothrix schenckii worked out at 1.6 µg/mL (≈ 5.57 µM); with Epidermophyton floccosum it was 0.2 µg/mL (≈ 0.696 µM); in the experiment on Microsporum canis, 0.1 µg/mL (≈ 0.348 µM); in the experiment with Candida parapsilosis, 1.6 µg/mL (≈ 5.57 µM); in the experiment with Trichophyton benhamiae, 0.05 µg/mL (≈ 0.174 µM). Also, the Activity in the experiment on Cavia porcellus [4] is on record as 35%; in the experiment with Cavia porcellus [5], 65%.
As for `CN(C/C=C/C#CC(C)(C)C)Cc1cccc2ccccc12` [TERBINAFINE], the MIC with Sporothrix schenckii was 0.4 µg/mL (≈ 1.37 µM); in the experiment on Epidermophyton floccosum, 0.006 µg/mL (≈ 0.0206 µM); against Candida albicans, 25 µg/mL (≈ 85.8 µM); against Microsporum canis, 0.006 µg/mL (≈ 0.0206 µM); with Candida parapsilosis, 0.4 µg/mL (≈ 1.37 µM); in the experiment on Aspergillus fumigatus it was 0.8 µg/mL (≈ 2.75 µM). In addition, the MIC in the experiment on Trichophyton benhamiae was 0.006 µg/mL (≈ 0.0206 µM). For the same compound, the Activity worked out at 98% in the experiment on Cavia porcellus [7] and 100% in the experiment with Cavia porcellus [1].
